Assay results published in PMC2805153 (Molecular cancer therapeutics, 2009).
Entries after “also recorded” stand apart in the source; their conditions may differ.

Columns and labels:
[1] = tested on: human breast tumor cells; test: Growth assay, breast tumor cells in general; assay type: cell-based; conditions: SK-BR-3 and MDA-MB-231 breast tumor cells, 72 hours of treatment
How it was run: (§1)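 SK-BR-3 and MDA-MB-231 cells were grown in RPMI 1640 with 1.5% FBS at 37°C and 5% CO2, seeded at 5,000/well, and rested 18–24 h. Test compound or vehicle was added for 72 h (DMSO ≤0.2%). CellTiter-Glo ATP luminescence gave viable cells.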

[2] = tested on: MDA-MB-231 breast tumor cells; test: Growth assay; assay type: cell-based, human
How it was run: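 MDA-MB-231 cells went into RPMI 1640 with 1.5% FBS at 5,000/well and rested 18–24 h. Optional 1 h pretreatment with NOR-3 came next, then test compound or vehicle for 72 h (DMSO ≤0.2%). Viable cells were read as ATP luminescence (CellTiter-Glo).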

[3] = biological target: PDE5A (Homo sapiens, UniProt O76074); test: Recombinant PDE isozyme IMAP FP assay; assay type: biochemical
How it was run: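 Commercial recombinant PDE isozyme at 0.25 mg/mL, preincubated with test compound 30 min at 30°C. Substrate mix of 25 nM each fluorescein-cAMP and TAMRA-cGMP then added for 90 min at 30°C, with cAMP and cGMP hydrolysis read together. Binding reagent stops reaction; IMAP fluorescence polarization read. DMSO ≤2%. IC50 from 10 concentrations, ≥2 replicates each, versus vehicle, four-parameter logistic fit; experiments repeated at least twice.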

[4] = tested on: breast tumor cells; test: Cell cycle distribution; assay type: cell-based, human; conditions: conditions of the growth assays, data not shown
[5] = tested on: SK-BR-3 breast tumor cells; test: Growth assay; assay type: cell-based; conditions: Homo sapiens, SK-BR-3, 72 h, read-out: growth inhibition IC50
How it was run: as §1

[6] = biological target: PDE8A (Homo sapiens, UniProt O60658); test: Recombinant PDE isozyme IMAP FP assay; assay type: biochemical; conditions: cAMP substrate; SS tested up to 200 μM
[7] = tested on: breast tumor cells; test: TUNEL labeling; assay type: cell-based, human; conditions: data not shown
[8] = tested on: ZR75-1 breast tumor cells; test: Growth assay; assay type: cell-based; conditions: Homo sapiens, ZR-75-1, 72 h, read-out: growth inhibition IC50
How it was run: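 Cells seeded at 5,000/well were rested 18–24 h, then treated with test compound or vehicle for 72 h (DMSO ≤0.2%). Growth was scored as viable-cell ATP luminescence (CellTiter-Glo) against vehicle.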

[9] = biological target: PDE11A (Homo sapiens, UniProt Q9HCR9); test: Recombinant PDE isozyme IMAP FP assay; assay type: biochemical; conditions: SS tested up to 200 μM
[10] = tested on: HMEC; test: Intracellular cGMP assay; assay type: cell-based, human; conditions: 30 minutes of treatment
How it was run: (§2)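 Cells were seeded at 1×10^6 per 10 cm dish: HMEC in MEGM, MDA-MB-231 in RPMI 1640 with 1.5% FBS. After 48 h they were exposed to test compound or vehicle for 30 min, then lysed. Intracellular cGMP was measured by direct competitive EIA, optical density at 630 nm.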

[11] = tested on: PDE activity in SK-BR-3 and MDA-MB-231 cell lysates; test: IMAP FP PDE assay in tumor cell lysates; assay type: biochemical, human; conditions: for inhibition of cGMP hydrolysis: tumor cell lysates, TAMRA-cGMP substrate
[12] = tested on: PKG (VASP phosphorylation) in MDA-MB-231 cells; test: VASP Ser239 phosphorylation western blot; assay type: cell-based, human
How it was run: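 MDA-MB-231 cells were treated with test compound across doses and times, then lysed in Tris-acetate/Triton X-100/NaF buffer at pH 7.4. Lysate (30 μg protein) was separated by 12% SDS-PAGE and transferred to nitrocellulose, blocked in 5% BSA in TBS-0.05% Tween-20. Blots were probed for phospho-VASP Ser239 and total VASP with HRP secondaries and detected by chemiluminescence on film.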

[13] = tested on: normal human mammary epithelial cells (HMEC); test: Growth assay; assay type: cell-based; conditions: 72 h, read-out: growth inhibition IC50
How it was run: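 Primary normal mammary epithelial cells were grown in MEGM complete medium and seeded at 5,000/well. After 18–24 h they received test compound or vehicle for 72 h (DMSO ≤0.2%). ATP-based luminescence (CellTiter-Glo) measured viable cells.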

[14] = biological target: PDE6C (Homo sapiens, UniProt P51160); test: Recombinant PDE isozyme IMAP FP assay; assay type: biochemical; conditions: cGMP substrate; SS tested up to 200 μM
[15] = biological target: PDE7A (Homo sapiens, UniProt Q13946); test: Recombinant PDE isozyme IMAP FP assay; assay type: biochemical; conditions: cAMP substrate; SS tested up to 200 μM
[16] = tested on: COX-1; conditions: read-out: IC50 to inhibit COX-1; cited from earlier work
[17] = biological target: PDE4A (Homo sapiens, UniProt P27815); test: Recombinant PDE isozyme IMAP FP assay; assay type: biochemical; conditions: cAMP substrate; SS tested up to 200 μM
[18] = tested on: MDA-MB-231, SKBR3, and ZR75-1 cells; test: Caspase3/7 Glo apoptosis assay; assay type: cell-based, human; conditions: 100 μM, 5 hours
How it was run: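 MDA-MB-231 and SK-BR-3 cells were kept in RPMI 1640 with 10% FBS, with serum cut to 1.5% FBS for the assay, at 37°C and 5% CO2. Cells were seeded at 10,000/well, rested 18–24 h, then given test compound or vehicle (DMSO ≤0.2%). Caspase 3/7 activation was read as luminescence from Caspase3/7 Glo substrate cleavage.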

[19] = biological target: PDE9A (Homo sapiens, UniProt O76083); test: Recombinant PDE isozyme IMAP FP assay; assay type: biochemical; conditions: cGMP substrate; SS tested up to 200 μM
[20] = tested on: MDA-MB-231 cells; test: Intracellular cGMP assay; assay type: cell-based, human
How it was run: as §2

[21] = biological target: PDE10A (Homo sapiens, UniProt Q9Y233); test: Recombinant PDE isozyme IMAP FP assay; assay type: biochemical; conditions: SS tested up to 200 μM
[22] = tested on: PDE activity in HMEC lysates; test: IMAP FP PDE assay in HMEC lysates; assay type: biochemical, human
How it was run: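 HMEC were lysed in ice-cold buffer (20mM Tris-acetate, 5mM Mg acetate, 1mM EGTA, 0.8% Triton X-100, 50mM NaF, protease inhibitors, pH 7.4) and cleared at 10,000g, 10 min, 4°C. Lysate at 0.25 mg/mL was preincubated with test compound 30 min at 30°C. Substrate was 25 nM each Fl-cAMP and TAMRA-cGMP, run 90 min at 30°C. Reactions were stopped with IMAP binding reagent and read by FP (DMSO ≤2%). IC50 came from 10 concentrations, ≥2 replicates.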

[23] = tested on: HMEC; test: Caspase3/7 Glo apoptosis assay; assay type: cell-based, human; conditions: 5 hours, staurosporine 1μM positive control
How it was run: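 HMEC grown in MEGM complete medium were seeded at 10,000 cells/well and left 18–24 h. They were then exposed to test compound or vehicle (DMSO ≤0.2%), with 1μM staurosporine as positive control. Apoptosis was read as Caspase3/7 Glo luminescence from cleavage of a caspase 3/7 substrate.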

[24] = MDA-MB-231, 30 minutes of treatment
[25] = breast tumor cells, line not given

Sequence of PDE10A (Q9Y233 290-1055 limits assumed): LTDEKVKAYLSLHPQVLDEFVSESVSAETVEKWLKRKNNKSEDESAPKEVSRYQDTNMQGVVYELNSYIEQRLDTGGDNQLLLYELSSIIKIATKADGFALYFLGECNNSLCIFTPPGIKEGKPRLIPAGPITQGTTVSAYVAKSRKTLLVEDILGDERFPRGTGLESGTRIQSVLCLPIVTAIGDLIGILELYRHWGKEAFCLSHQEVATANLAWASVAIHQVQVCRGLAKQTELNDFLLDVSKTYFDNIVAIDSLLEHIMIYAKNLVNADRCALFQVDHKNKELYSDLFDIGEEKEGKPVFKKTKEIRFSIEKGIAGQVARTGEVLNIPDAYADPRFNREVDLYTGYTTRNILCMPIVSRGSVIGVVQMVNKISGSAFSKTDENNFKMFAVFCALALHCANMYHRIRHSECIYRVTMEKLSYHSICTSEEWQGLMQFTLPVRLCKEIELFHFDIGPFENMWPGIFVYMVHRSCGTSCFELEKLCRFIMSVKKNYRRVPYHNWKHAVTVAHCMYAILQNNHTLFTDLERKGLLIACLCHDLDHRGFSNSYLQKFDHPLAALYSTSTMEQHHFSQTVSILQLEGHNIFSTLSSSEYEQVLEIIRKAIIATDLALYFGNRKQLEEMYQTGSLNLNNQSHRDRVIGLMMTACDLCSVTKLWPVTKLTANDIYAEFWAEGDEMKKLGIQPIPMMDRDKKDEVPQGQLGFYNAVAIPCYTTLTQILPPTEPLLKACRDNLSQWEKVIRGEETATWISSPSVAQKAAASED
Sequence of PDE11A (Q9HCR9 whole entry): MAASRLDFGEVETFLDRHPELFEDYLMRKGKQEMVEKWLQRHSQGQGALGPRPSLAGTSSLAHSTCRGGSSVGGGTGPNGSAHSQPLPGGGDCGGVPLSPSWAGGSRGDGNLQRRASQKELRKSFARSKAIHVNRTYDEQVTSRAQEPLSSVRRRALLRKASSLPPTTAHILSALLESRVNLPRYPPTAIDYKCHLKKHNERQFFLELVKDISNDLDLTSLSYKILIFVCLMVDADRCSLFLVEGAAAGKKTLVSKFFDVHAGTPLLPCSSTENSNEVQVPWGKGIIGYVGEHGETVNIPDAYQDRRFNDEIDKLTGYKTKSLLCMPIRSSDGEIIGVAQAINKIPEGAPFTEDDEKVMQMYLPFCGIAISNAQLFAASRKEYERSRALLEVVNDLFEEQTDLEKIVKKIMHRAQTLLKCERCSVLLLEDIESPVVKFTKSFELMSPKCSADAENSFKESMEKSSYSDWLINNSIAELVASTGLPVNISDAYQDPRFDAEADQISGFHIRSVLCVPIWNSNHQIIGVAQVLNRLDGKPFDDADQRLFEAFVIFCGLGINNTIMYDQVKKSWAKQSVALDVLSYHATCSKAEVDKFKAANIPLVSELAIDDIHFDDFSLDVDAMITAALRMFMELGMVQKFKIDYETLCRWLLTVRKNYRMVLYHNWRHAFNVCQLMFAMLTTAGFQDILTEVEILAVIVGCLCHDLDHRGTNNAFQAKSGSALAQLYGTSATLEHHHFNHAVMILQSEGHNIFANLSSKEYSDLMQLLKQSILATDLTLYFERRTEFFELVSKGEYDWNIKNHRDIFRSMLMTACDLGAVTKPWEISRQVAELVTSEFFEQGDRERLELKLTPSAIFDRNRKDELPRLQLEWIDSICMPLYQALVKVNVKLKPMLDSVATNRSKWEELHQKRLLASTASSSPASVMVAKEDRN
Sequence of PDE7A (Q13946 whole entry): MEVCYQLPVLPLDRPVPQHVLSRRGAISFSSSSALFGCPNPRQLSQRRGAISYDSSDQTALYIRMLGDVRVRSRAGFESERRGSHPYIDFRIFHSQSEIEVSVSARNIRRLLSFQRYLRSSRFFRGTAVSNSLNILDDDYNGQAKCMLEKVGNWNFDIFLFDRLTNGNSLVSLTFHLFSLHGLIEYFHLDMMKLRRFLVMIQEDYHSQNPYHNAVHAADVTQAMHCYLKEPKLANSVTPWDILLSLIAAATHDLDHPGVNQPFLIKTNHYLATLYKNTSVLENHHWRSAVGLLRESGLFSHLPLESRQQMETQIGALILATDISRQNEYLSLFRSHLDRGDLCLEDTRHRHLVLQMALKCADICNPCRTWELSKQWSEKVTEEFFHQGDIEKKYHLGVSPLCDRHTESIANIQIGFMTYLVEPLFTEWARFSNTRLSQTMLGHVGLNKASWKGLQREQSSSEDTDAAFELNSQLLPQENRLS
Sequence of PDE8A (O60658 whole entry): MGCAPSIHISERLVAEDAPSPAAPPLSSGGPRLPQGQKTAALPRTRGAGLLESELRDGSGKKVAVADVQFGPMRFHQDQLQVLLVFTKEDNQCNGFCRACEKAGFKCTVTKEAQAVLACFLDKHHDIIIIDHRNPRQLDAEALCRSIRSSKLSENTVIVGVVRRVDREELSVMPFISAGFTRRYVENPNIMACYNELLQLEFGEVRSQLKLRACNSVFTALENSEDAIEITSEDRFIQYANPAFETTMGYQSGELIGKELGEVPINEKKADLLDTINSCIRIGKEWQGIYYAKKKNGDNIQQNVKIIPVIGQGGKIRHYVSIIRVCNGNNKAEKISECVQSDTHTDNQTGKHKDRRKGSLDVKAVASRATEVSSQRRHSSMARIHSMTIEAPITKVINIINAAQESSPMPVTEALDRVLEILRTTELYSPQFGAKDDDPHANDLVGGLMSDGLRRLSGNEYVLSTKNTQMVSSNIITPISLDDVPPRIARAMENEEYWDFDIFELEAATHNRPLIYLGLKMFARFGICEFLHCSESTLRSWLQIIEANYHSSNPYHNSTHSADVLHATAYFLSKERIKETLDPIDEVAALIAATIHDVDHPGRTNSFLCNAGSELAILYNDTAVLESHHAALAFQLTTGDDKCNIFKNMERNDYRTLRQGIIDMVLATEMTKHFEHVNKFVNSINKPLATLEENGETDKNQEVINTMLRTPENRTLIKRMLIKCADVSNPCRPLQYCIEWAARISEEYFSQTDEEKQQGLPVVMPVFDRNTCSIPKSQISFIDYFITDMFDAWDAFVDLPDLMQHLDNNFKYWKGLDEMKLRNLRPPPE
Sequence of PDE4A (P27815 whole entry): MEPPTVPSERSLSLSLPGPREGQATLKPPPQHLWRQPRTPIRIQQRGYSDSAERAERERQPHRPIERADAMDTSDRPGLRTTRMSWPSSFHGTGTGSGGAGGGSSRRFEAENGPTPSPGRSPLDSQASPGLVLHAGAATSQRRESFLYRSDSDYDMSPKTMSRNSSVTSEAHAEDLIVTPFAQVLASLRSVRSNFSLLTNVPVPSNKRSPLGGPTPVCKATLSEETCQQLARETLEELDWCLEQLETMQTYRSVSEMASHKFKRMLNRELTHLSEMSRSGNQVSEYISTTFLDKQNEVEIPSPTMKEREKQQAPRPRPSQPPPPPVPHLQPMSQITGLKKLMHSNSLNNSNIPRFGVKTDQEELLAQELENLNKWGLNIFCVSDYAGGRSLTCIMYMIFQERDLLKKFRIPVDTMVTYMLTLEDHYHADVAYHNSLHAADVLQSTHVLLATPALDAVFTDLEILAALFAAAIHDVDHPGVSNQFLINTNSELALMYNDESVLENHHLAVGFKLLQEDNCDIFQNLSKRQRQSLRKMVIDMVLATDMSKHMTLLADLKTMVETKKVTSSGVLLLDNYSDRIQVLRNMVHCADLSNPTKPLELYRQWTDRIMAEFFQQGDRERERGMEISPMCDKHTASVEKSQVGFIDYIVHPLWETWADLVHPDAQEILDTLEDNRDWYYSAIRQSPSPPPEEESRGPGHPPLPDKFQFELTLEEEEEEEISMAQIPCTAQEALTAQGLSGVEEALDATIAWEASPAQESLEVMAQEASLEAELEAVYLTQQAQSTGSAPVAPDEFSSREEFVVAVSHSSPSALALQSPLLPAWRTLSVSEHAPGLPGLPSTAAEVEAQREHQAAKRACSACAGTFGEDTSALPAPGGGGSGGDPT
Sequence of PDE6C (P51160 whole entry): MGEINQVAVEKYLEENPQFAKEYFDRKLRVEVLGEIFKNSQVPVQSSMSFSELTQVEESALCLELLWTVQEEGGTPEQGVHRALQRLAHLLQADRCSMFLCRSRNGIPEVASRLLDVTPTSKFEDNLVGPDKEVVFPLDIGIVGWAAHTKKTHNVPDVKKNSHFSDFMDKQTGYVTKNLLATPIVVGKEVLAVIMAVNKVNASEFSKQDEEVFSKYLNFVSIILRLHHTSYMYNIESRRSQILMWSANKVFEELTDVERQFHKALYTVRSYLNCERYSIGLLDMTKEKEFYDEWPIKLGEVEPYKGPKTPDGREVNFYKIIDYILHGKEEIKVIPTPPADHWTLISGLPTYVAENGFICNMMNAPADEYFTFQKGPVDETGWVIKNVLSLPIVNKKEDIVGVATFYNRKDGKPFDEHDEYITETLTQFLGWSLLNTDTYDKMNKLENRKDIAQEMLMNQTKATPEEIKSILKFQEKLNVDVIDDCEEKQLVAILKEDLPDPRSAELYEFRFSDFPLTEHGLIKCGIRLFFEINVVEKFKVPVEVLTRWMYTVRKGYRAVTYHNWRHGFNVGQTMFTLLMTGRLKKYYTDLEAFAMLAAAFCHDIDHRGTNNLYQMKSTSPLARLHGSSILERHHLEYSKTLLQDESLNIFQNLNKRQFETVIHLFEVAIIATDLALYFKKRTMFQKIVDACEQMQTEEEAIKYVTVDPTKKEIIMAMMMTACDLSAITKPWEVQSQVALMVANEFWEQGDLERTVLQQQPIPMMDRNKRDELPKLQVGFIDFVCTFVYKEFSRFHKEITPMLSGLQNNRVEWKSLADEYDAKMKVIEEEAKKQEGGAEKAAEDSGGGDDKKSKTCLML

In the case of CCCCCC[C@@H]([C@@H](C)O)n1cnc2c(N)ncnc21 (racemic) [EHNA], the “tumor cell growth inhibitory activity” value [1] is reported as “none were found to be active”.

In the case of CC/C(=C\C(=N/O)C(N)=O)C(C)[N+](=O)[O-] (racemic) [NOR-3, (±)-(E)-Ethyl-2-((E)-hydroxyimino)-5-nitro-3-hexenamide], the “tumor cell growth inhibitory activity” value [1] is reported as “inhibited the growth”.

In the case of COCc1nc2c([nH]1)c(=O)n(C)c(=O)n2CC(C)C [8-methoxymethyl-IBMX], the “tumor cell growth inhibitory activity” value [1] is reported as “none were found to be active”.

With CC(C)Cn1c(=O)n(C)c(=O)c2[nH]cnc21 [IBMX, 3-Isobutyl-1-methylxanthine] the “tumor cell growth inhibitory activity” value [1] was “none were found to be active”.

With O=C1C(Nc2ccccc2)=CC(=O)c2ncccc21 [LY83583] the “effect on sensitivity to growth inhibition by doxorubicin” value ([2]; MDA-MB-231, control experiment, data not shown) was “ineffective”.

In the case of Clc1cccc(Nc2nnc(-c3ccccc3)c3ccccc23)c1 [MY5445, 1-(3-chloroanilino)-4-phenylphthalazine], the “tumor cell growth inhibitory activity” value [1] is reported as “inhibited breast tumor cell growth” and the IC50 [3] is reported as 14.3 µM.

In the case of CSc1ccc(/C=C2/C(C)=C(CC(=O)O)c3cc(F)ccc32)cc1 [SS, sulindac sulfide], the “effect on cell cycle distribution” value [4] is reported as “did not have a significant effect”, the IC50 [5] is reported as 59 µM and the “change of growth inhibition IC50 after pre-treatment with GC activator NOR-3” value ([2]; 1 hour pretreatment with NOR-3, 72 hours of SS treatment) is reported as “significant reduction in the IC50 value”. For the same compound, the IC50 ([2]; Homo sapiens, MDA-MB-231, 72 h, read-out: growth inhibition IC50) was 84 µM, the “IC50, cAMP hydrolysis by PDE8A” value [6] was “Inactive” and the TUNEL labeling [7] was “increased TUNEL labeling”. For the same compound, the IC50 [8] was 76 µM, the “IC50, cAMP hydrolysis by PDE11A” value ([9]; cAMP substrate) was “Inactive” and the “IC50, cGMP hydrolysis by PDE11A” value ([9]; cGMP substrate) was “Inactive”. For the same compound, the “increase of intracellular cGMP levels” value [10] was “failed to induce cGMP levels”, the “inhibition of cAMP hydrolysis” value ([11]; breast tumor cell lysates, Fl-cAMP substrate) was “did not significantly affect” and the “inhibition of cGMP hydrolysis” value [11] was “inhibited cGMP hydrolysis”. For the same compound, the “time at which VASP phosphorylation peaked” value ([12]; MDA-MB-231, 100 μM) was 1 h, the “concentration at which increases in VASP phosphorylation were apparent” value ([12]; MDA-MB-231, after 30 minutes of treatment) was […] and the “VASP phosphorylation at serine 239 (p-VASP levels)” value ([12]; MDA-MB-231, dose- and time-dependent) was “increased the levels of phosphorylated VASP”. For the same compound, the IC50 [13] was 163 µM, the “IC50, cGMP hydrolysis by PDE6C” value [14] was “Inactive” and the “IC50, cAMP hydrolysis by PDE7A” value [15] was “Inactive”. The IC50 [16] was […], the “IC50, cAMP hydrolysis by PDE4A” value [17] was “Inactive” and the “increase in the activity of caspases 3 and 7 compared to vehicle” value [18] was 2-8 fold. For the same compound, the “IC50, cGMP hydrolysis by PDE9A” value [19] was “Inactive”, the “concentration at which cGMP levels peak” value [20, 24] was […] and the “increase of intracellular cGMP levels” value [20, 24] was 2-3 fold. For the same compound, the “IC50, cAMP hydrolysis by PDE10A” value ([21]; cAMP substrate) was “Inactive”, the “IC50, cGMP hydrolysis by PDE10A” value ([21]; cGMP substrate) was “Inactive” and the “inhibition of cAMP hydrolysis” value [22] was “did not affect”. The “inhibition of cGMP hydrolysis” value [22] was “did not affect” and the “activation of caspases 3 and 7” value [23] was “resistant”.

For COc1cc2c(cc1OC)-c1c/c(=N\c3c(C)cc(C)cc3C)n(C)c(=O)n1CC2 [Trequinsin, trequinsin], the “tumor cell growth inhibitory activity” value [1] was “inhibited breast tumor cell growth”.

For OCCN(CCO)c1nc(N2CCCCC2)c2nc(N(CCO)CCO)nc(N3CCCCC3)c2n1 [dipyridamole], the “tumor cell growth inhibitory activity” value [1] was “none were found to be active”.

For C=C[C@@]1(C)CC(=O)[C@]2(O)[C@@]3(C)[C@@H](O)CCC(C)(C)[C@@H]3[C@H](O)[C@H](OC(C)=O)[C@@]2(C)O1 [forskolin], the “tumor cell growth inhibitory activity” value [1] was “no significant growth inhibitory activity”.

In the case of Cc1[nH]c(=O)c(C#N)cc1-c1ccncc1 [milrinone], the “tumor cell growth inhibitory activity” value [1] is reported as “none were found to be active”.

In the case of COc1ccc(C2CNC(=O)C2)cc1OC1CCCC1 (centres unmarked) [rolipram], the “tumor cell growth inhibitory activity” value [1] is reported as “none were found to be active”.

With CCCc1nn(C)c2c(=O)[nH]c(-c3cc(S(=O)(=O)N4CCN(C)CC4)ccc3OCC)nc12 [sildenafil] the “tumor cell growth inhibitory activity” value [1] was “none were found to be active; also recorded: unable to inhibit breast tumor cell growth”, the “inhibition of cGMP hydrolysis” value [11] was “inhibit the majority of cGMP PDE activity” and the PKG activation [12, 25] was “unable to significantly increase intracellular cGMP levels or activate PKG”. The “increase of intracellular cGMP levels” value [20, 25] was “unable to significantly increase intracellular cGMP levels”.

For CN[C@@H]1C[C@H]2O[C@@](C)([C@@H]1OC)n1c3ccccc3c3c4c(c5c6ccccc6n2c5c31)C(=O)NC4 [staurosporine], the “activation of caspases 3 and 7” value [23] was “increased caspase activity”.

With CCCOc1ccccc1-c1nc2nn[nH]c2c(=O)[nH]1 [zaprinast] the “tumor cell growth inhibitory activity” value [1] was “none were found to be active”.
